Assay results published in PubChem BioAssay AID871 (The Scripps Research Institute Molecular Screening Center, 2007).
In all, about 190,000 compounds went through this assay and about 1,800 (0.95%) were called active. What follows is part of a selection rich in actives, with near analogues and random picks from the rest. Unmarked numbers belong to inactive results.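 How the source made its calls: active means activation above the screen-wide mean of compound activation plus 3 SD (cut at about 130% in these data); inactive means the rest.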

Assay: IL-6 driven STAT3 reporter potentiators, primary screen, U3A cells, luciferase, luminescence, MLSCN library (AID 871);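 further: 0% = background luminescence of wells with medium and substrate only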
Settings: IL-6 STAT3-luciferase reporter, at 5.6 µM, stronger effect = higher value, 100% = signal with IL-6 EC80 alone
In short: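 Material: STAT3-luciferase reporter U3A cells; Probe or stimulus: IL-6 (33 ng/mL); Incubation: compound pre-incubation 1 h before IL-6, then 6 h stimulation at 37 °C; Technique: luminescence from STAT3-driven luciferase reporter; Evaluation: % activation versus median of IL-6-stimulated wells; Controls: IL-6-only high control.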

Structure (SMILES)	activation (% of control)
O=C(C1=C(O)C(=O)N(c2ncccn2)C1c1cccs1)c1ccco1 (stereo not drawn)	134% (active)
O=C(CCn1c(=S)[nH]c2ccccc2c1=O)NCCCN1CCCC1=O	98.6%
COC(=O)c1[nH]c2ccccc2c1NS(=O)(=O)c1ccc(OC)cc1OC	149% (active)
CC(=O)Nc1ccc(Nc2nc3c(S(=O)(=O)c4ccc(C)c(C)c4)nnn3c3ccccc23)cc1	95.2%
Cc1cc(C)c(C#N)c(SCC(=O)Nc2ccccc2)n1	85.2%
C=CCOc1ccc(/C=N/NC(=O)C(C)Sc2ccccn2)cc1OCC (stereo not drawn)	106%
O=C(CCc1ccc(S(=O)(=O)N2CCOCC2)cc1)Nc1ccc2ccccc2c1	104%
O=C(CN1C(=O)CC(c2ccccc2)S(=O)(=O)c2ccccc21)NC1CCCC1 (stereo not drawn)	101%
Cc1sc2ncnc(Sc3nc4ccccc4s3)c2c1C	135% (active)
COc1ccc2c(c1)CCc1cn3ncc(C#N)c3nc1-2	100%
c1ccc2[nH]c(-c3nc4ccccc4[nH]3)nc2c1	63.1%
O=C(/C=C/c1ccccc1[N+](=O)[O-])NCC1CCCO1 (stereo not drawn)	97.5%
CCOC(=O)C1(Cc2cccc(OC)c2)CCN(Cc2csc(C(C)=O)c2)CC1	92.5%
Cc1c(N=Nc2ccc(N(C)C)cc2)c(=O)n(-c2ccccc2)n1C	115%
CC(=O)NC1(c2ccc(F)cc2)CCN(C(=O)c2c(F)cccc2F)CC1	104%
CC(C)(C)c1ccc(NC(=O)COC(=O)CCc2nc3ccccc3c(=O)[nH]2)cc1	95.4%
CCN1CCC(=NNC(=O)c2ccc(C)c([N+](=O)[O-])c2)CC1	107%
CCNC(=O)COC(=O)CCNC(=O)c1cccc(C)c1	102%
COc1cccc(NC(=O)C(Sc2nnnn2C)c2ccccc2)c1 (stereo not drawn)	88.9%
CCN(CCn1cccn1)C(=O)CC1C(=O)NCCN1Cc1cccc(OC)c1OC (stereo not drawn)	106%
COc1ccc(C(=O)NC(Cc2ccc(OC(=O)c3ccc(OC)cc3)cc2)C(=O)O)cc1 (stereo not drawn)	100%
CCN(CC)CCn1c(/N=C/c2cc(Br)ccc2O)nc2ccccc21	133% (active)
Cc1ccnc(NS(=O)(=O)c2ccc(NC(=O)c3ccc(S(=O)(=O)N4CCOCC4)cc3)cc2)n1	100%
COc1ccccc1CCNC(=O)CSc1nnc2ccc(-c3cccnc3)nn12	101%

Structure (SMILES)	activation (% of control)
O=C(CSc1nnc(-c2c[nH]c3ccccc23)o1)c1ccccc1	106%
COc1cccc(-n2cc3c(c2-c2ccccc2)c(=O)n(C)c(=O)n3C)c1	110%
CN1CCN(c2ccc([N+](=O)[O-])c(Sc3nc4ccccc4[nH]3)c2)CC1	137% (active)
CCC(C)C(=O)Nc1cc([N+](=O)[O-])ccc1Cl (stereo not drawn)	103%
CCCCCC1CCC(c2nnc(SCC(C)=O)o2)CC1 (stereo not drawn)	101%
Cn1c(=NC(=O)c2ccco2)sc2cccc(F)c21	144% (active)
Cc1ccc2cc(C)c(N3CCC(C)CC3)nc2c1	86.1%
CC12CN(NC(=O)c3ccc(Cl)cc3)C3(C#N)CC1CCC23C (stereo not drawn)	104%
Fc1ccc(COc2cccc(-c3n[nH]c(=S)o3)c2)cc1	102%
CCN=c1sc(C(=O)Nc2ccccc2)c(C)n1CC	84.4%
Cc1cc(O)c(NC(=O)c2ccc(C)c([N+](=O)[O-])c2)cc1C	134% (active)
CC(C)CNC(=O)COC(=O)/C=C/c1ccccc1[N+](=O)[O-]	145% (active)
COc1ccc(-c2c3c(=O)n(C)c(=O)n(C)c3cn2NC(C)=O)cc1	109%
COc1cc2c(cc1OC)CN(C(=O)c1cc(=O)c3ccccc3o1)CC2	92.7%
CCC1C(=O)c2ccccc2N(C)C1=O (stereo not drawn)	110%
CCCC(=O)N=c1sc2cccc(F)c2n1C	113%
Cc1cc(NC(=O)CN2CCCC(C)C2)n(-c2nc3ccccc3s2)n1 (stereo not drawn)	113%
CCOc1ccc(NS(=O)(=O)c2cc(C)c(C)cc2C)cc1	102%
CCn1c(SCC(=O)Nc2ccc(S(=O)(=O)Nc3onc(C)c3C)cc2)nnc1-c1ccccc1	98.7%
CCOc1ccc(N=Cc2c(O)n(-c3cccc(C)n3)c(=O)c3ccccc23)cc1	78.3%
CCOC(=O)N1CCN(C(=O)c2cc3c(-c4ccc(Cl)cc4)nn(C)c3s2)CC1	107%
C/C(=N/NC(=O)c1ccc(NC(=O)c2ccc(F)cc2)cc1)c1ccccc1	85.3%
Fc1ccc2nc(Nc3nc4c(s3)CCCC4)sc2c1	147% (active)
CCCCC(=O)Nc1nc(C)c(-c2csc(Nc3ccc(Cl)cc3)n2)s1	149% (active)
